# Source: ChEMBL document CHEMBL1144889 (J Med Chem, 2003)
# The source made the active and inactive calls. The rule behind the calls is not given here.
# Columns and labels:
# [1] = system: Rattus norvegicus; experiment: Reduction in carrageenan induced paw edema in rat after oral dose; format: functional
# In short: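 Sprague-Dawley rats dosed orally, then given carrageenan into the hind paw. Edema read at 3 h as the increase in paw volume. ED50 dose calculated from dose-dependent inhibition of edema.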
# [2] = biological target: T1, Glucocorticoid receptor (Homo sapiens, UniProt P04150); experiment: Transcriptional repression in HepG2 cells expressing human glucocorticoid receptor; format: functional, cell-based
# T1 sequence (P04150 whole entry): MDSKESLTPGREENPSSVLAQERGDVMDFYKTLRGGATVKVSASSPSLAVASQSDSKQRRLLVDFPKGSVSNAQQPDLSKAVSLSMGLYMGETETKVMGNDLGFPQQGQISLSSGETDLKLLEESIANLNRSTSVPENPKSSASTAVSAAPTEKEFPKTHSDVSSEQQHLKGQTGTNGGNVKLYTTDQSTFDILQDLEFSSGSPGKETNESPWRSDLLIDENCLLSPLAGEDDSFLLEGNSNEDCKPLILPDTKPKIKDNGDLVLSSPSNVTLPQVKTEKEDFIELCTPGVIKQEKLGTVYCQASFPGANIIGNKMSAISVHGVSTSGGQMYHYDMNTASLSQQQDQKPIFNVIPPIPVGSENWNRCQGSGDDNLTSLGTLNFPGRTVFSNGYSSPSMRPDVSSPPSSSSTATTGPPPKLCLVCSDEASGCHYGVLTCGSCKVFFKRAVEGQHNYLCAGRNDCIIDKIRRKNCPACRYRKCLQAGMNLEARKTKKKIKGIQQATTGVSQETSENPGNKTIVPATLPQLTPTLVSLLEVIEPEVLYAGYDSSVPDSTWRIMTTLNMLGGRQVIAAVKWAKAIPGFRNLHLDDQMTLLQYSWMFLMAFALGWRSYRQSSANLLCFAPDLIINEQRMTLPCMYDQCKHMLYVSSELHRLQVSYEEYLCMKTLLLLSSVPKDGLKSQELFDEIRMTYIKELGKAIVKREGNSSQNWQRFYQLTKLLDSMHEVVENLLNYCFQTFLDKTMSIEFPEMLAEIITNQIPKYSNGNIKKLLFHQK
# [3] = biological target: T1, Glucocorticoid receptor; experiment: Transcriptional repression in HepG2 cells expressing human glucocorticoid receptor; - = low efficacy or a functional efficacy <20%; format: cell-based
# In short: (§1)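 Cotransfection in HepG2 cells with a luciferase reporter under an E-selectin promoter carrying one NFκB and one AP-1 site. Readout is repression of transcription. Seven-point half-log concentration-response curves. EC50 taken at half-maximal response. Efficacy expressed as % of the dexamethasone maximum. Mean of two experiments in triplicate, single run, or ≥3 experiments.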
# [4] = biological target: T2, Progesterone receptor (Homo sapiens, UniProt P06401); experiment: Displacement of [3H]progesterone from human Progesterone receptor A; - = low efficacy or functional efficacy <20%
# T2 sequence (P06401 whole entry): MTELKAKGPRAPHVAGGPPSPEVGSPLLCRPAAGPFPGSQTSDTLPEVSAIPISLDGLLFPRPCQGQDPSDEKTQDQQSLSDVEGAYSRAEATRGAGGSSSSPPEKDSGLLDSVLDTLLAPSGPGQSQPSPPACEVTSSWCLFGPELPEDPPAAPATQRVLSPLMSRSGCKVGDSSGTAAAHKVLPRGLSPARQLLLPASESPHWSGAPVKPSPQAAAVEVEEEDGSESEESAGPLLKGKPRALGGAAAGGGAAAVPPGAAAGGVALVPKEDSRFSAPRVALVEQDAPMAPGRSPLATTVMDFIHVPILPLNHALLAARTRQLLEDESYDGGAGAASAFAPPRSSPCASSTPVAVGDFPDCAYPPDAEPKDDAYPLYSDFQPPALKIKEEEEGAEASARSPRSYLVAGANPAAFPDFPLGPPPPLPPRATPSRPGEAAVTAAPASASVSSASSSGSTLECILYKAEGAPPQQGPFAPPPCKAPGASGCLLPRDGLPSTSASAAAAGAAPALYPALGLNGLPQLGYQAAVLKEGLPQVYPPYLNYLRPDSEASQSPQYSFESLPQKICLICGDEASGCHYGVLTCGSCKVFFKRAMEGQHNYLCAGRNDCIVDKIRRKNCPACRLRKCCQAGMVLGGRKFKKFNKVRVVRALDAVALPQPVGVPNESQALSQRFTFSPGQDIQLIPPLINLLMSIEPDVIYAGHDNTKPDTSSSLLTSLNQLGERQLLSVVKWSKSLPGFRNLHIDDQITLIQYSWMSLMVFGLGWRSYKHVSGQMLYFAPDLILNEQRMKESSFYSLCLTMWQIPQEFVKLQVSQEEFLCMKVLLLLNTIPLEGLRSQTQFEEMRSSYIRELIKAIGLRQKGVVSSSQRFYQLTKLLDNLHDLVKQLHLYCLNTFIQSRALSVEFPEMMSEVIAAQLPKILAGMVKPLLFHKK
# In short: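 Human PR-A expressed from baculovirus in Sf21 cells, cytosol about 40 µg protein. Incubated with about 0.8 nM [3H]progesterone overnight at 4 °C in Tris/EDTA/glycerol/DTT/molybdate buffer, pH 7.6. Nonspecific binding taken with 1 µM unlabeled progesterone. Hydroxyapatite capture, scintillation counting. IC50 from Hill analysis, Ki from Cheng-Prusoff.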
# [5] = Binding affinity towards estradiol receptor (Estrogen receptor); set-up: species or system Homo sapiens
# In short: (§2)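 Competition radioligand binding; tracers [3H]aldosterone (MR) and [3H]estradiol (ER). Bound ligand collected on hydroxyapatite, washed with ice-cold buffer, counted by scintillation. IC50 obtained from Hill analysis of binding curves, Ki from Cheng-Prusoff. Mean of two experiments in triplicate, single triplicate run, or ≥3 experiments in triplicate.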
# [6] = biological target: T2, Progesterone receptor; experiment: Displacement of [3H]progesterone from human Progesterone receptor A
# [7] = biological target: T1, Glucocorticoid receptor; experiment: Transcriptional activation in CV-1 cells expressing human glucocorticoid receptor; format: functional, cell-based
# In short: (§3)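 Cotransfection of an hGR receptor plasmid with a luciferase reporter driven by the MMTV promoter (four GREs) in CV-1 cells. Seven-point half-log concentration-response curves. EC50 taken as half-maximal response. Efficacy expressed as % of the dexamethasone maximum. Mean of two experiments in triplicate, single triplicate run, or ≥3 experiments in triplicate.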
# [8] = biological target: T1, Glucocorticoid receptor; experiment: Binding affinity towards human glucocorticoid receptor (GR) was determined using [3H]dexamethasone as radioligand in […] cells; format: cell-based
# [9] = biological target: T3, Glucocorticoid receptor (Homo sapiens) (UniProt P04150); experiment: Transcriptional activation in CV-1 cells expressing human glucocorticoid receptor compared to Dexamethasone; format: functional, cell-based
# T3 sequence (whole entry): T1 sequence (P04150 whole entry)
# In short: (§4)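 GRE activation co-transfection in CV-1 cells: hGR receptor plasmid plus a luciferase reporter driven by part of the MMTV promoter (four GRE sites, no known AP-1 or NFκB affinity). Full seven-point, half-log concentration-response curves run in triplicate. EC50 is the concentration at half-maximal response; efficacy is given as % of the dexamethasone maximal response.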
# [10] = Binding affinity towards aldosterone receptor (Mineralocorticoid receptor); set-up: species or system Homo sapiens; in short: as §2
# [11] = biological target: T4, Androgen receptor (Homo sapiens, UniProt P10275); experiment: Binding affinity towards testosterone receptor
# T4 sequence (P10275 whole entry): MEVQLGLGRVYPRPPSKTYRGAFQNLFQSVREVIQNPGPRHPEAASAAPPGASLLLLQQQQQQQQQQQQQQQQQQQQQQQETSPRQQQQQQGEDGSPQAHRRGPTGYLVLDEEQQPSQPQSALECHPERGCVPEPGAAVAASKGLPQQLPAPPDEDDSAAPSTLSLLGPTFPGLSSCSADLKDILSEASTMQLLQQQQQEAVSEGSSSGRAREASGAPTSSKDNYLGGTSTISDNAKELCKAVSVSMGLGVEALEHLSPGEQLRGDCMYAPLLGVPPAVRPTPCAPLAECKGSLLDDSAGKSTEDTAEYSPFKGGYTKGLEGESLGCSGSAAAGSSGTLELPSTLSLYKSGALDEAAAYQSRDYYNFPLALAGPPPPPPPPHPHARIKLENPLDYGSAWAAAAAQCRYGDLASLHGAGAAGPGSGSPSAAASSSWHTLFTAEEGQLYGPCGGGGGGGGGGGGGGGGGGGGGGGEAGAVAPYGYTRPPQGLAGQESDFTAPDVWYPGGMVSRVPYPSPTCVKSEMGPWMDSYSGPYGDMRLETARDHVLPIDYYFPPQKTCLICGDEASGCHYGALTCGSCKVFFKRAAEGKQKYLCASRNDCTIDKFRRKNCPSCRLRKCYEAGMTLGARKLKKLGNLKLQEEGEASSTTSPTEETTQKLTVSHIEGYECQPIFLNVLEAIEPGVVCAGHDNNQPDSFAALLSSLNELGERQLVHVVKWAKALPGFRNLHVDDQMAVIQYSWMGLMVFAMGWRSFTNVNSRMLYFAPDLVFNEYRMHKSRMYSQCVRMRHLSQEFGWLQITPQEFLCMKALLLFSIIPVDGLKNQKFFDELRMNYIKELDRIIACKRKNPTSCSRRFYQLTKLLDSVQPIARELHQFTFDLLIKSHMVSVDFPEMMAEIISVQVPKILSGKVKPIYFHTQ
# [12] = biological target: T1, Glucocorticoid receptor; experiment: Transcriptional activation in CV-1 cells expressing human glucocorticoid receptor; - = low efficacy or a functional efficacy <20%; format: cell-based; in short: as §3
# [13] = biological target: T1, Glucocorticoid receptor; experiment: Transcriptional activation in CV-1 cells expressing human glucocorticoid receptor; - = low efficacy or a functional efficacy <5%; format: cell-based; in short: as §3
# [14] = biological target: T3, Glucocorticoid receptor (Homo sapiens); experiment: Transcriptional repression in HepG2 cells expressing human glucocorticoid receptor compared to Dexamethasone; - = low efficacy or a functional efficacy <5%; format: cell-based
# In short: (§5)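 Repression co-transfection in HepG2 cells: luciferase reporter under an E-selectin promoter carrying one NFκB and one AP-1 binding site. Full seven-point, half-log concentration-response curves run in triplicate. EC50 is the concentration at half-maximal response; maximal efficacy is given as % of the dexamethasone maximal response.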
# [15] = biological target: T3, Glucocorticoid receptor (Homo sapiens); experiment: Transcriptional activation in CV-1 cells expressing human glucocorticoid receptor compared to Dexamethasone; - = low efficacy or a functional efficacy <5%; format: cell-based; in short: as §4
# [16] = biological target: T1, Glucocorticoid receptor; experiment: Transcriptional repression in HepG2 cells expressing human glucocorticoid receptor; - = low efficacy or a functional efficacy <5%; format: cell-based; in short: as §1
# [17] = biological target: T3, Glucocorticoid receptor (Homo sapiens); experiment: Transcriptional repression in HepG2 cells expressing human glucocorticoid receptor compared to Dexamethasone; - = low efficacy or a functional efficacy <20%; format: cell-based; in short: as §5
# [18] = biological target: T3, Glucocorticoid receptor (Homo sapiens); experiment: Transcriptional activation in CV-1 cells expressing human glucocorticoid receptor compared to Dexamethasone; - = low efficacy or a functional efficacy <20%; format: cell-based; in short: as §4
SMILES,ED50 [1],EC50 [2],EC50 [3],Ki [8],Efficacy [9],EC50 [12],other results
C=CCC1Oc2ccc(O)c(Cl)c2-c2ccc3c(c21)C(C)=CC(C)(C)N3 (stereo unspecified),15 mg/kg,5 nM,–,–,–,–,–
C=CCC1Oc2ccc(OCC)c(OC)c2-c2ccc3c(c21)C(C)=CC(C)(C)N3 (stereo unspecified),–,–,Not Active,–,–,–,Ki [4]: Not Active
C=CCC1Oc2cccc(OC(F)F)c2-c2ccc3c(c21)C(C)=CC(C)(C)N3 (stereo unspecified),21 mg/kg,18 nM,–,2.2 nM,70%,–,Ki [5]: > 1000 nM; Ki [6]: 349 nM; EC50 [7]: 35 nM; Ki [10]: 35.8 nM; Ki [11]: 96.3 nM
C=CCC1Oc2cccc(OCC)c2-c2ccc3c(c21)C(C)=CC(C)(C)N3 (stereo unspecified),–,–,Not Active,65 nM,0%,Not Active,–
C=CCC1Oc2cccc(C(=O)OC)c2-c2ccc3c(c21)C(C)=CC(C)(C)N3 (stereo unspecified),–,–,–,400 nM,–,–,EC50 [13]: Not Active; Efficacy [14]: inactive; Efficacy [15]: inactive; EC50 [16]: Not Active
C=CCC1Oc2cccc(OCC3CC3)c2-c2ccc3c(c21)C(C)=CC(C)(C)N3 (stereo unspecified),–,–,Not Active,2100 nM,–,Not Active,Efficacy [17]: inactive; Efficacy [18]: inactive
C=CCC1Oc2cccc(OCc3ccccc3)c2-c2ccc3c(c21)C(C)=CC(C)(C)N3 (stereo unspecified),–,–,Not Active,6000 nM,–,Not Active,Efficacy [17]: inactive; Efficacy [18]: inactive
C=CCC1Oc2ccc(O)c(OC)c2-c2ccc3c(c21)C(C)=CC(C)(C)N3 (stereo unspecified),16 mg/kg,14 nM,–,–,–,–,Ki [6]: 150 nM
C=CCC1Oc2cccc(COC)c2-c2ccc3c(c21)C(C)=CC(C)(C)N3 (stereo unspecified),–,305 nM,–,–,5%,–,EC50 [13]: Not Active
C=CCC1Oc2cccc(CN)c2-c2ccc3c(c21)C(C)=CC(C)(C)N3 (stereo unspecified),–,467 nM,–,140 nM,7%,–,EC50 [13]: Not Active
C=CCOc1cccc2c1-c1ccc3c(c1C(CC=C)O2)C(C)=CC(C)(C)N3 (stereo unspecified),–,–,Not Active,88 nM,0%,Not Active,–
C=CCC1Oc2cccc(OC)c2-c2ccc3c(c21)C(C)=CC(C)(C)N3 (stereo unspecified) [AL-43],15 mg/kg,–,–,–,68%,–,Ki [5]: > 1000 nM; Ki [10]: 46 nM; Ki [11]: 1230 nM
